Measurements published in ChEMBL document CHEMBL3616442, “Unconventional Knoevenagel-type indoles: Synthesis and cell-based studies for the identification of pro-apoptotic agents” (Eur J Med Chem, 2015).

Assays:
[1] = tested on: MT4; assay: Antiproliferative activity against human MT4 cells after 96 hrs by MTT assay; assay type: functional, cell-based; settings: MT4, 96 h
Procedure, shortened: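 Exponentially growing MT-4 cells (CD4+ human T-cells carrying integrated HTLV-1 genome), seeded at 1×10^5 cells/mL in RPMI-1640 with 10% FCS and antibiotics. Serial dilutions of compound (DMSO stock 100 mM, diluted in medium), 37 °C, 5% CO₂, 96 h. Viability read by MTT. 50% inhibition versus untreated controls by linear regression. Mean ± SD of three independent determinations.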

[2] = tested on: CCRF-CEM; assay: Growth inhibition of human CCRF-CEM cells after 48 hrs by sulforhodamine B assay; assay type: functional
Procedure, shortened: (§1)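 NCI 60-cell-line screen. Compounds tested at five 10-fold dilutions from 10^-4 to 10^-8 M. Cells exposed for the last 48 h of a 72 h incubation, growth estimated by sulforhodamine B protein assay. GI50 is the concentration giving 50% growth inhibition. Values beyond the tested range are expressed as greater or lesser than the extreme concentration.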

[3] = tested on: HL-60(TB); assay: Growth inhibition of human HL-60(TB) cells after 48 hrs by sulforhodamine B assay; assay type: functional; settings: HL-60, 48 h
Procedure, shortened: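 NCI 60-cell-line screen, HL-60(TB) included. Compound given at five 10-fold dilutions from 10^-4 to 10^-8 M. Cells exposed for the last 48 h of a 72 h incubation. Growth or viability estimated by sulforhodamine B protein assay. GI50 is the concentration giving 50% growth inhibition. Values outside the tested range are reported as greater or less than the highest or lowest concentration.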

[4] = tested on: K562; assay: Growth inhibition of human K562 cells after 48 hrs by sulforhodamine B assay; assay type: functional; settings: K562, 48 h; procedure, shortened: as §1
[5] = Growth inhibition of human RPMI8226 cells after 48 hrs by sulforhodamine B assay; assay type: functional; settings: RPMI-8226, 48 h
[6] = tested on: SR; assay: Growth inhibition of human SR cells after 48 hrs by sulforhodamine B assay; assay type: functional
[7] = Growth inhibition of human HOP92 cells after 48 hrs by sulforhodamine B assay; assay type: functional; settings: HOP-92, 48 h; procedure, shortened: as §1
[8] = tested on: NCI-H23; assay: Growth inhibition of human NCI-H23 cells after 48 hrs by sulforhodamine B assay; assay type: functional; settings: NCI-H23, 48 h; procedure, shortened: as §1
[9] = tested on: NCI-H322M; assay: Growth inhibition of human NCI-H322M cells after 48 hrs by sulforhodamine B assay; assay type: functional; procedure, shortened: as §1
[10] = tested on: NCI-H460; assay: Growth inhibition of human NCI-H460 cells after 48 hrs by sulforhodamine B assay; assay type: functional; settings: NCI-H460, 48 h; procedure, shortened: as §1
[11] = tested on: NCI-H522; assay: Growth inhibition of human NCI-H522 cells after 48 hrs by sulforhodamine B assay; assay type: functional; settings: NCI-H522, 48 h; procedure, shortened: as §1
[12] = Growth inhibition of human COLO205 cells after 48 hrs by sulforhodamine B assay; assay type: functional; settings: COLO 205, 48 h; procedure, shortened: as §1
[13] = tested on: HCT-116; assay: Growth inhibition of human HCT116 cells after 48 hrs by sulforhodamine B assay; assay type: functional; settings: HCT-116, 48 h; procedure, shortened: as §1
[14] = tested on: HT-29; assay: Growth inhibition of human HT-29 cells after 48 hrs by sulforhodamine B assay; assay type: functional; settings: HT-29, 48 h; procedure, shortened: as §1
[15] = tested on: KM12; assay: Growth inhibition of human KM12 cells after 48 hrs by sulforhodamine B assay; assay type: functional; settings: KM12, 48 h; procedure, shortened: as §1
[16] = tested on: SW-620; assay: Growth inhibition of human SW620 cells after 48 hrs by sulforhodamine B assay; assay type: functional; settings: SW-620, 48 h
[17] = tested on: SF-268; assay: Growth inhibition of human SF268 cells after 48 hrs by sulforhodamine B assay; assay type: functional; settings: SF-268, 48 h
[18] = Growth inhibition of human SF295 cells after 48 hrs by sulforhodamine B assay; assay type: functional; settings: SF-295, 48 h
[19] = Growth inhibition of human SF539 cells after 48 hrs by sulforhodamine B assay; assay type: functional; settings: SF-539, 48 h
[20] = tested on: SNB-19; assay: Growth inhibition of human SNB19 cells after 48 hrs by sulforhodamine B assay; assay type: functional; settings: SNB-19, 48 h
[21] = tested on: SNB-75; assay: Growth inhibition of human SNB75 cells after 48 hrs by sulforhodamine B assay; assay type: functional; settings: SNB-75, 48 h
[22] = tested on: U-251; assay: Growth inhibition of human U251 cells after 48 hrs by sulforhodamine B assay; assay type: functional; settings: U-251, 48 h
[23] = tested on: Malme-3M; assay: Growth inhibition of human MALME-3M cells after 48 hrs by sulforhodamine B assay; assay type: functional; procedure, shortened: as §1
[24] = tested on: M14; assay: Growth inhibition of human M14 cells after 48 hrs by sulforhodamine B assay; assay type: functional; settings: M14, 48 h; procedure, shortened: as §1
[25] = tested on: SK-MEL-2; assay: Growth inhibition of human SK-MEL-2 cells after 48 hrs by sulforhodamine B assay; assay type: functional; settings: SK-MEL-2, 48 h
[26] = tested on: SK-MEL-5; assay: Growth inhibition of human SK-MEL-5 cells after 48 hrs by sulforhodamine B assay; assay type: functional; settings: SK-MEL-5, 48 h
[27] = tested on: UACC-257; assay: Growth inhibition of human UACC257 cells after 48 hrs by sulforhodamine B assay; assay type: functional; settings: UACC-257, 48 h
[28] = tested on: UACC-62; assay: Growth inhibition of human UACC62 cells after 48 hrs by sulforhodamine B assay; assay type: functional; settings: UACC-62, 48 h
[29] = tested on: IGROV-1; assay: Growth inhibition of human IGROV1 cells after 48 hrs by sulforhodamine B assay; assay type: functional; settings: IGROV-1, 48 h; procedure, shortened: as §1
[30] = tested on: OVCAR-4; assay: Growth inhibition of human OVCAR4 cells after 48 hrs by sulforhodamine B assay; assay type: functional; settings: OVCAR-4, 48 h; procedure, shortened: as §1
[31] = tested on: OVCAR-5; assay: Growth inhibition of human OVCAR5 cells after 48 hrs by sulforhodamine B assay; assay type: functional; settings: OVCAR-5, 48 h
[32] = tested on: OVCAR-8; assay: Growth inhibition of human OVCAR8 cells after 48 hrs by sulforhodamine B assay; assay type: functional; settings: OVCAR-8, 48 h
[33] = Growth inhibition of human NCI-ADR-RES cells after 48 hrs by sulforhodamine B assay; assay type: functional; procedure, shortened: as §1
[34] = tested on: SK-OV-3; assay: Growth inhibition of human SKOV3 cells after 48 hrs by sulforhodamine B assay; assay type: functional; settings: SK-OV-3, 48 h
[35] = tested on: 786-0; assay: Growth inhibition of human 786-0 cells after 48 hrs by sulforhodamine B assay; assay type: functional; settings: 786-0, 48 h; procedure, shortened: as §1
[36] = tested on: A498; assay: Growth inhibition of human A498 cells after 48 hrs by sulforhodamine B assay; assay type: functional; settings: A498, 48 h; procedure, shortened: as §1
[37] = tested on: ACHN; assay: Growth inhibition of human ACHN cells after 48 hrs by sulforhodamine B assay; assay type: functional; procedure, shortened: as §1
[38] = tested on: CAKI-1; assay: Growth inhibition of human CAKI-1 cells after 48 hrs by sulforhodamine B assay; assay type: functional; settings: CAKI-1, 48 h; procedure, shortened: as §1
[39] = tested on: UO-31; assay: Growth inhibition of human UO31 cells after 48 hrs by sulforhodamine B assay; assay type: functional; settings: UO-31, 48 h
[40] = tested on: PC-3; assay: Growth inhibition of human PC3 cells after 48 hrs by sulforhodamine B assay; assay type: functional; settings: PC-3, 48 h
[41] = tested on: DU-145; assay: Growth inhibition of human DU145 cells after 48 hrs by sulforhodamine B assay; assay type: functional; settings: DU-145, 48 h; procedure, shortened: as §1
[42] = Growth inhibition of human BT549 cells after 48 hrs by sulforhodamine B assay; assay type: functional; settings: BT-549, 48 h; procedure, shortened: as §1
[43] = tested on: T47D; assay: Growth inhibition of human T47D cells after 48 hrs by sulforhodamine B assay; assay type: functional

With `N#C/C(=C\c1c(-c2ccccc2)[nH]c2ccccc12)S(=O)(=O)c1ccccc1` the EC50 [1] was 0.4 µM, the GI50 [2] was 2.6 µM and the GI50 [3] was 1.8 µM. It also gave a GI50 [4] of 0.348 µM, a GI50 [5] of 0.714 µM and a GI50 [6] of 17.3 µM. For the same molecule, the GI50 [7] was 10.3 µM, the GI50 [8] was 4.7 µM and the GI50 [9] was 9.2 µM. For the same molecule, the GI50 [10] was 2.7 µM, the GI50 [11] was 4.6 µM and the GI50 [12] was 1.4 µM. For the same molecule, the GI50 [13] was 2 µM, the GI50 [14] was 0.595 µM and the GI50 [15] was 0.652 µM. The GI50 [16] was 0.57 µM, the GI50 [17] was 4.5 µM and the GI50 [18] was 2.4 µM. It also gave a GI50 [19] of 2.5 µM, a GI50 [20] of 8.3 µM and a GI50 [21] of 1.7 µM. For the same molecule, the GI50 [22] was 2.6 µM, the GI50 [23] was 8.4 µM and the GI50 [24] was 3.8 µM. It also gave a GI50 [25] of 12.7 µM, a GI50 [26] of 1.82 µM and a GI50 [27] of 18.2 µM. The GI50 [28] was 2.6 µM, the GI50 [29] was 3.3 µM and the GI50 [30] was 5.5 µM. The GI50 [31] was 13.9 µM, the GI50 [32] was 6 µM and the GI50 [33] was 1.1 µM. The GI50 [34] was 6.8 µM, the GI50 [35] was 9.2 µM and the GI50 [36] was 11 µM. It also gave a GI50 [37] of 7 µM, a GI50 [38] of 5.5 µM and a GI50 [39] of 6.7 µM. For the same molecule, the GI50 [40] was 3.4 µM, the GI50 [41] was 2.9 µM and the GI50 [42] was 11.6 µM. It also gave a GI50 [43] of 3.8 µM.
Work on `COc1ccc2[nH]c(-c3ccccc3)c(/C=C(\C#N)S(=O)(=O)c3ccccc3)c2c1` yielded an EC50 [1] of 1.3 µM, a GI50 [2] of 6.5 µM and a GI50 [3] of 2.4 µM. It also gave a GI50 [4] of 1.4 µM, a GI50 [6] of 2.2 µM and a GI50 [7] of 6.1 µM. The GI50 [8] was 8 µM, the GI50 [9] was 30.1 µM and the GI50 [10] was 4.6 µM. For the same molecule, the GI50 [11] was 4 µM, the GI50 [12] was 7.4 µM and the GI50 [13] was 3.7 µM. The GI50 [14] was 3.5 µM, the GI50 [15] was 3 µM and the GI50 [16] was 4 µM. The GI50 [17] was 13.3 µM, the GI50 [18] was 2.8 µM and the GI50 [19] was 5.5 µM. For the same molecule, the GI50 [20] was 13.5 µM, the GI50 [21] was 5.9 µM and the GI50 [22] was 4.6 µM. The GI50 [23] was 19.4 µM, the GI50 [24] was 3.7 µM and the GI50 [25] was 3.7 µM. For the same molecule, the GI50 [26] was 3.1 µM, the GI50 [27] was 4.9 µM and the GI50 [28] was 3.8 µM. The GI50 [29] was 4.8 µM, the GI50 [30] was 8.3 µM and the GI50 [31] was 37.3 µM. For the same molecule, the GI50 [32] was 7.8 µM, the GI50 [33] was 3.8 µM and the GI50 [34] was 7.1 µM. It also gave a GI50 [35] of 6.1 µM, a GI50 [36] of 9.3 µM and a GI50 [37] of 12.9 µM. The GI50 [38] was 4.5 µM, the GI50 [39] was 4 µM and the GI50 [40] was 8.3 µM. It also gave a GI50 [41] of 10.1 µM, a GI50 [42] of 11.6 µM and a GI50 [43] of 5.2 µM.
